Bioassay records as filed in PubChem BioAssay.
In the library only some 4.5% were active in any assay of this set; here they are far more common.
MrgX1 allo act = human MrgX1 positive allosteric modulation, primary screen; MrgX1-HEK293, Fluo-4 calcium flux, FDSS; active compounds read high; Q96LB2; B-score at 10 µM; 310,000 tested, 0.63% active; AID 588675;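 active = plate-corrected calcium response at least 3 library SD above typical, normal starting fluorescence, not activating the receptor alone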;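 note: compound read alongside a low EC10 to EC30 dose of BAM8-22 agonist; peak minus trough fluorescence over baseline measured at the second addition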
RGS4 pot = potentiators or activators of RGS4; B-score at 10 µM; HEK293 M3R/inducible RGS4, carbachol calcium flux Fluo4; active compounds read low; 310,000 tested, 0.92% active;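 active = B-score of the integrated calcium signal more than 4 SD below the library mean, with starting fluorescence not abnormally high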;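 note: negative B-score means reduced calcium response which marks RGS4 activation or potentiation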
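Reagent: ECmax carbachol challenge; Test system: M3R-expressing HEK293 line, RGS4 induced by doxycycline; Schedule: overnight RGS4 induction, 30 min dye load 37 °C, 20 min compound RT; Detection: calcium dye Fluo4 fluorescence; Read-out: Agonist-evoked peak-minus-minimum fluorescence over baseline, integrated ratio, B score.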
PHOSPHO1 inh = blocks human PHOSPHO1 phosphatase activity | Q8TCT1 | recombinant PHOSPHO1, absorbance phosphatase assay | inhibition, % at 13.3 µM | 290,000 tested, 1.1% active | AID 1565; in the data active = inhibition above about 60%
Target sequence (Q8TCT1 whole entry, looked up): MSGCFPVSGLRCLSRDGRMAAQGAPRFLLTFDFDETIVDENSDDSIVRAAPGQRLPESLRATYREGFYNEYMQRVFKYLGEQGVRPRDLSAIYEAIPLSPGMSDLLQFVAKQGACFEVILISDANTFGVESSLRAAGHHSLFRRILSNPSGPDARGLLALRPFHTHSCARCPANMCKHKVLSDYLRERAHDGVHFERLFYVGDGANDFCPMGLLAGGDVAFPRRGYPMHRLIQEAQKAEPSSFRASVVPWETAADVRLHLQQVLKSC
MrgX1 agonist = human MrgX1 receptor agonism, primary screen | MrgX1-HEK293 cells, Fluo-4 calcium fluorescence, agonist mode; active compounds read high | Q96LB2 | B-score at 10 µM | 310,000 tested, 0.44% active;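 active = calcium response B-score plate-corrected fluorescence ratio at least 3 library SD, with starting fluorescence B-score inside 5 SD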
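Material – MrgX1-expressing HEK293 cells · Input – 15,000 cells seeded per well · Dosing – compound as first of three additions · Times – overnight seeding, then 1 h dark dye loading · Measured by – kinetic Fluo-4 NW fluorescence of intracellular calcium · Read-out – B-scored fluorescence response ratio · Benchmarks – positive and negative control wells on each plate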
RGS4 block = inhibitors of human RGS4; HEK293 M3R/RGS4 inducible, Fluo-4 calcium flux; active compounds read high; triggered by carbachol at its EC20; B-score at 10 µM; 310,000 tested, 0.45% active;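 active = B-score, a plate-corrected calcium signal, over three deviations above library mean, with baseline fluorescence within five deviations of library mean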;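 note: RGS4 expression induced by doxycycline in cells with stable M3 receptor; B-score is computed from the integrated fluorescence ratio over baseline after carbachol; higher B-score means a larger calcium signal and so more RGS4 inhibition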
Target sequence (P49798 whole entry, looked up): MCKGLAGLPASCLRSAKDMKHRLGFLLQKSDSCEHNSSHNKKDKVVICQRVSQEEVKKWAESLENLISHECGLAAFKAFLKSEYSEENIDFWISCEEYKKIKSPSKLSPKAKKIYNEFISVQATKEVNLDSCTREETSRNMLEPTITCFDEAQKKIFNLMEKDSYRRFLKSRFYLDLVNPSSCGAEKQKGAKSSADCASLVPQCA
MrgX1 antagonist = blocks BAM8-22 activation of human MrgX1 receptor; Q96LB2; MRGX1-HEK293 calcium flux, Fluo-4, BAM8-22 antagonism; active compounds read low; B-score at 10 µM; 310,000 tested, 1.3% active;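 active = calcium-response B-score plate-corrected more than 3 library SD below zero, starting fluorescence within 5 deviations, no agonist response on first addition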;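 note: peak minus trough fluorescence over baseline after final BAM8-22 challenge near maximal dose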
* marks the source's active call; other numbers are inactive results; i = inactive; · = no result given.

SMILES	MrgX1 allo act	RGS4 pot	PHOSPHO1 inh	MrgX1 agonist	RGS4 block	MrgX1 antagonist
CNc1nc(-c2c[nH]c3ccccc23)cs1	i	i	100*	i	i	i
CCC1CCCCN1S(=O)(=O)c1ccc([N+](=O)[O-])cc1 (stereo not drawn)	i	-7.4*	8	i	i	i
CC1CC(C)CN(CCC(=O)Nc2ccc(Br)cc2)C1 (stereo not drawn)	i	i	-6	i	i	i
O=C(O)CCCN1C(=O)/C(=C\c2ccccc2OCc2ccccc2)SC1=S	i	i	10	i	i	i
S=c1[nH]ncn1/N=C/c1cccs1	i	i	-10	i	i	i
c1cnc(N2CC[N+]3(CCCC3)CC2)nc1	i	-7.7*	1	i	i	i
O=C(O)c1ccc(N/N=C/C2=C(N3CCOCC3)C(=C\c3ccccc3)/CC2)cc1	i	i	20	34*	i	i
O=C(NC1=NCCS1)c1cccc2ccccc12	i	i	2	i	i	i
Cc1ccc2nc(-c3ccccc3)cc(C(=O)N3CCN(c4ccccc4O)CC3)c2c1	i	-8.6*	·	i	i	i
COc1cc(/C=N/NC(N)=S)ccc1OCC(=O)Nc1ccc(C)cc1	i	i	29	i	i	-5.5*
O=C(Cn1ccnc1[N+](=O)[O-])NCc1ccccc1	i	-7.7*	·	i	i	i
COc1ccc(-c2csc(N(Cc3ccco3)C(=O)c3cccs3)n2)cc1	i	i	4	i	i	-4.8*
OCCC1CN(Cc2nc3ccccc3s2)CCN1C1CCCCC1 (stereo not drawn)	i	i	22	i	i	-5.2*
COc1ccccc1NC(=S)NCc1ccc2c(c1)OCO2	i	i	-5	i	i	i
COc1ccc(OC)c(CNn2c(-c3ccccc3F)nc3ccccc3c2=O)c1	i	i	16	i	i	-4.8*
Cc1cccc(OCC(=O)Nc2nccs2)c1C	i	i	28	i	i	i
COc1ccc(CCNc2ccc(N3C(=O)CC(C)C3=O)cc2[N+](=O)[O-])cc1OC (stereo not drawn)	i	i	-26	i	i	i
O=c1c2c3c(sc2n2cnnc2n1Cc1ccccc1)CN(Cc1ccccc1)CC3	i	i	7	i	i	i
Cc1nc2cc(NC(=O)c3ccco3)ccc2n1C	i	i	18	i	i	i
O=c1c(C(c2ccccc2)c2c(O)sc3ccccc3c2=O)c(O)sc2ccccc12	i	i	7	i	i	-4.6*
O=C(Cn1ncc2c([nH]c3ccccc32)c1=O)N1CCN(c2ccccn2)CC1	i	i	15	i	i	i
CN(C)c1ccc(C(c2nnnn2C(C)(C)C)N2CCN(C(=O)c3ccco3)CC2)cc1 (stereo not drawn)	i	i	88*	i	i	i
CCC(=O)Nc1cccc(C(=O)/C=C/c2cccs2)c1	i	i	35	i	i	i
Cc1cc(C)cc(NC(=O)Nc2ccccc2N2CCCCC2)c1	i	i	-8	i	i	i
CN1C(C(=O)NCc2cccc(Br)c2)CC2Cn3c(nc4cc5ccccc5cc43)C21 (stereo not drawn)	i	i	44	i	i	i
SMILES	MrgX1 allo act	RGS4 pot	PHOSPHO1 inh	MrgX1 agonist	RGS4 block	MrgX1 antagonist
COC(=O)[C@@]12CCCN1[C@H](c1ccc(-c3cccc(Cl)c3)cc1)[C@H]1C(=O)N(C)C(=O)[C@H]12	i	i	·	i	i	i
O=C(O)CCC(=O)Nc1sc2c(c1C(=O)NCc1ccccc1)CCCC2	i	i	44	i	i	i
COc1cccc(C(C2C(=O)CC(C)(C)CC2=O)C2C(=O)CC(C)(C)CC2=O)c1	i	i	32	i	i	i
O=C(c1ccc(S(=O)(=O)Cc2cc(F)ccc2F)c([N+](=O)[O-])c1)N1CCCCC1	i	i	-60	i	i	i
O=C(CSc1nc2cc(Cl)ccc2s1)c1ccco1	i	i	91*	i	i	i
CSc1ccccc1NC(=S)NC1CCCCC1	i	i	6	i	i	i
O=C(NCCc1ccccc1)c1ccc(NS(=O)(=O)c2ccc3[nH]c(=O)[nH]c3c2)cc1	i	i	·	i	i	i
COC(=O)c1ccc2nc(-c3ccc(S(C)(=O)=O)cc3)cn2c1	i	i	37	i	i	i
Cn1c(=O)n(CCOc2ccc(Cl)cc2Cl)c2ccccc21	i	i	2	i	i	i
Cc1ccccc1C(=O)NNc1ccc([N+](=O)[O-])cc1	i	i	-74	i	i	-6.8*
CCn1c(CN2CCCCCC2=O)nnc1SCc1cnc(-c2ccccc2)s1	i	i	62*	i	i	i
O=C1[C@@H]2[C@@H]3C[C@@H]([C@H]4ON=C(c5ccc(Cl)cc5)[C@@H]34)[C@@H]2C(=O)N1C1CCCCC1	i	i	12	i	i	i
CCOCCCn1c(=S)[nH]c2cc(C(=O)NCCN(CC)CC)ccc2c1=O	i	i	5	i	i	i
Cc1cccc(Oc2ncnc(N)c2[N+](=O)[O-])c1C	i	i	-14	i	i	i
Cc1sc2ncnc(N3CCC(C(=O)NNC(=O)COc4ccccc4F)CC3)c2c1C	i	-7.7*	·	i	i	i
CCOC(=O)c1ccc(N2C(=O)c3n[nH]c(C)c3C2c2ccco2)cc1 (stereo not drawn)	i	i	11	i	i	i
CC1(C(=O)NNC(=S)NCc2ccco2)CC1(Cl)Cl (stereo not drawn)	i	i	-8	i	i	-4.7*
CC(C)OC(=O)c1c2nc3ccccc3nc2n2c1[nH]c(=O)c1ccccc12	i	i	6	32*	i	i
C=CCNC(=O)c1ccncc1	i	i	-3	i	i	i
CC1(C)CNc2cc([N+](=O)[O-])ccc2S1	i	i	17	i	i	i
COCCCNc1nc(=S)[nH]c2cc(OC)c(OC)cc12	i	i	82*	i	i	i
CSCCC(NC(=O)COc1ccccc1)C(=O)OC(C)C(=O)Nc1ccccc1C (stereo not drawn)	i	i	·	i	i	i
Nc1ncnc(Oc2cccc3cccnc23)c1[N+](=O)[O-]	i	i	37	i	i	-5*
Cc1c(Cl)c(-c2n[nH]c(=S)n2-c2ccc(F)cc2)nn1C	i	i	101*	i	i	i
CC(=O)NC(CC(=O)NNC(=O)c1cc2ccccc2cc1O)c1ccccc1 (stereo not drawn)	i	i	20	i	i	i
